target: Serine/threonine-protein phosphatase PP1-gamma catalytic subunit (Homo sapiens, UniProt P36873); assay: Inhibition of PP1gamma by firefly bioluminescence assay
Outline: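 Recombinant PP1c (E. coli-expressed), concentration set by titration, diluted to 40 nM in Tris–HCl (pH 8.43) with 0.15% BSA and 4.0 mM DTT (DTT omitted for disulfide-containing probes). Inhibitor diacid (0–40 µM stock dilutions; 0–10 µM in assay) premixed with enzyme. Luciferin phosphate (40 µM, 5 µL) is added. After 6 min, released luciferin is read on an immobilized-luciferase column with photon counting, in triplicate. Ki is fitted with a tight-binding model.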

Serine/threonine-protein phosphatase PP1-gamma catalytic subunit, sequence (P36873 whole entry): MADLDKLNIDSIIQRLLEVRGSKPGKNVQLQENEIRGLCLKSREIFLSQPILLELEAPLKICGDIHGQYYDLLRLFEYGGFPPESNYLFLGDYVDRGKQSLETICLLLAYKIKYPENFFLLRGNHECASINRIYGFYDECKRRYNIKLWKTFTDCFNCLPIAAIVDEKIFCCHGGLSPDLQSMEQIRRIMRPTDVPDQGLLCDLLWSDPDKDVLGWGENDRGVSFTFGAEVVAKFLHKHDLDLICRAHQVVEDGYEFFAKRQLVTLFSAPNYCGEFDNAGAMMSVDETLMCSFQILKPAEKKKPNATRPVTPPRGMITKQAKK

Row | Structure (SMILES) | Ki [µM]
1 | CO[C@@H]([C@H](O)CC(=O)[C@@H](C)[C@@H](O)CC[C@@H](C)[C@@H]1O[C@]2(CC[C@@H](C)[C@H](CC[C@H](C)/C(C)=N\OCC(=O)Nc3cccc(C(=O)c4ccccc4)c3)O2)CC[C@@H]1C)[C@H](OC(=O)C[C@@H](O)/C(C(=O)O)=C(\C)C(=O)O)C(C)C | 0.0325
2 | CO[C@@H]([C@H](O)CC(=O)[C@@H](C)[C@@H](O)CC[C@@H](C)[C@@H]1O[C@]2(CC[C@@H](C)[C@H](CC[C@H](C)/C(C)=N/OCC(=O)Nc3cccc(C(=O)c4ccccc4)c3)O2)CC[C@@H]1C)[C@H](OC(=O)C[C@@H](O)/C(C(=O)O)=C(\C)C(=O)O)C(C)C | 0.008
3 | CO[C@@H]([C@H](O)CC(=O)[C@@H](C)[C@@H](O)CC[C@@H](C)[C@@H]1O[C@]2(CC[C@@H](C)[C@H](CC[C@H](C)/C(C)=N/OCC(=O)NCCSSCCNC(=O)c3ccc(F)c(N=[N+]=[N-])c3)O2)CC[C@@H]1C)[C@H](OC(=O)C[C@@H](O)/C(C(=O)O)=C(\C)C(=O)O)C(C)C | 0.0196
4 | CO[C@@H]([C@H](O)CC(=O)[C@@H](C)[C@@H](O)CC[C@@H](C)[C@@H]1O[C@]2(CC[C@@H](C)[C@H](CC[C@H](C)/C(C)=N\OCC(=O)NCCSSCCNC(=O)c3ccc(F)c(N=[N+]=[N-])c3)O2)CC[C@@H]1C)[C@H](OC(=O)C[C@@H](O)/C(C(=O)O)=C(\C)C(=O)O)C(C)C | 0.0239
5 | CO[C@@H]([C@H](O)CC(=O)[C@@H](C)[C@@H](O)CC[C@@H](C)[C@@H]1O[C@]2(CC[C@@H](C)[C@H](CC[C@H](C)C(C)=O)O2)CC[C@@H]1C)[C@H](OC(=O)C[C@@H](O)/C(C(=O)O)=C(\C)C(=O)O)C(C)C [TAUTOMYCIN DIACID] | 0.0045

The next lines start with the values.

Row | Ki [µM] | Structure (SMILES)
6 | 0.213 | COc1cc(C2(C(F)(F)F)N=N2)ccc1C(=O)NCCNC(=O)CO/N=C(\C)[C@@H](C)CC[C@@H]1O[C@@]2(CC[C@H]1C)CC[C@H](C)[C@H]([C@H](C)CC[C@H](O)[C@H](C)C(=O)C[C@@H](O)[C@H](OC)[C@H](OC(=O)C[C@@H](O)/C(C(=O)O)=C(\C)C(=O)O)C(C)C)O2
7 | 0.0084 | CO[C@@H]([C@H](O)CC(=O)[C@@H](C)[C@@H](O)CC[C@@H](C)[C@@H]1O[C@]2(CC[C@@H](C)[C@H](CC[C@H](C)/C(C)=N\OCC(=O)NCCNC(=O)c3ccc(F)c(N=[N+]=[N-])c3)O2)CC[C@@H]1C)[C@H](OC(=O)C[C@@H](O)/C(C(=O)O)=C(\C)C(=O)O)C(C)C
8 | 0.0497 | COc1cc(C2(C(F)(F)F)N=N2)ccc1C(=O)NCCNC(=O)CO/N=C(/C)[C@@H](C)CC[C@@H]1O[C@@]2(CC[C@H]1C)CC[C@H](C)[C@H]([C@H](C)CC[C@H](O)[C@H](C)C(=O)C[C@@H](O)[C@H](OC)[C@H](OC(=O)C[C@@H](O)/C(C(=O)O)=C(\C)C(=O)O)C(C)C)O2
9 | 0.0034 | CO[C@@H]([C@H](O)CC(=O)[C@@H](C)[C@@H](O)CC[C@@H](C)[C@@H]1O[C@]2(CC[C@@H](C)[C@H](CC[C@H](C)/C(C)=N/OCC(=O)NCCCNC(=O)c3ccc(F)c(N=[N+]=[N-])c3)O2)CC[C@@H]1C)[C@H](OC(=O)C[C@@H](O)/C(C(=O)O)=C(\C)C(=O)O)C(C)C
10 | 0.0173 | CO[C@@H]([C@H](O)CC(=O)[C@@H](C)[C@@H](O)CC[C@@H](C)[C@@H]1O[C@]2(CC[C@@H](C)[C@H](CC[C@H](C)/C(C)=N/OCC(=O)NCCNC(=O)c3ccc(F)c(N=[N+]=[N-])c3)O2)CC[C@@H]1C)[C@H](OC(=O)C[C@@H](O)/C(C(=O)O)=C(\C)C(=O)O)C(C)C
